Common to all, as to conditions: in vivo
Data set [1] is described as follows: Biodistribution in Fisher rat left ventricle at 1 to 3 mCi, iv after 20 mins. Format: ADME, organism-based, Heart left ventricle. The method in brief: (§1)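 Fisher rats (200–300 g) given [¹¹C]HC-15 or [¹⁸F]HC-15 (1–3 mCi, sub-pharmacologic) by tail-vein iv injection under conscious restraint. Sacrificed by decapitation under halothane anesthesia at 20 min, tissues excised and weighed, decay-corrected radioactivity gamma-counted. Expressed as %ID and %ID/g; values are the average of four rats.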

In the next data set the test system is Septum. The data set can be described thus: Biodistribution in Fisher rat septum at 1 to 3 mCi, iv after 20 mins. Format: ADME, organism-based. In outline: as §1
A short description of data set [2]: Biodistribution in Fisher rat atrioventricular node at 1 to 3 mCi, iv after 20 mins. Format: ADME, organism-based. The method in brief: as §1
The next data set has as its system Lung. Put plainly: Biodistribution in Fisher rat lung at 1 to 3 mCi, iv after 20 mins. Format: ADME, organism-based. In outline: as §1
In a further data set the test system is Solar plexus. The data set can be described thus: Biodistribution in Fisher rat solar plexus at 1 to 3 mCi, iv after 20 mins. Format: ADME, organism-based. The method in brief:
as §1

The test system of a further data set is Blood. Put plainly: Biodistribution in Fisher rat blood at 1 to 3 mCi, iv after 20 mins. Format: ADME, organism-based. The method in brief:
as §1

Data set [3] in a line: Biodistribution in Fisher rat right ventricle at 1 to 3 mCi, iv after 20 mins. Format: ADME, organism-based, Heart right ventricle. In outline:
as §1

Data set [4] is described as follows: Biodistribution in Fisher rat left atrium at 1 to 3 mCi, iv after 20 mins. Format: ADME, organism-based, Cardiac atrium. The method in brief: as §1
A further data set relates to Brain. The data set can be described thus: Biodistribution in Fisher rat brain at 1 to 3 mCi, iv after 20 mins. Format: ADME, organism-based. The method in brief: as §1
The test system of a further data set is Liver. Put plainly: Biodistribution in Fisher rat liver at 1 to 3 mCi, iv after 20 mins. Format: ADME, organism-based. The method in brief:
as §1

Data set [5] can be described thus: Biodistribution in Fisher rat right atrium at 1 to 3 mCi, iv after 20 mins. Format: ADME, organism-based, Cardiac atrium. The method in brief: as §1
The subject of the next data set is Kidney. The data set can be described thus: Biodistribution in Fisher rat kidney at 1 to 3 mCi, iv after 20 mins. Format: ADME, organism-based. In outline: as §1
Data set [6] can be described thus: Biodistribution in Fisher rat urine at 1 to 3 mCi, iv after 20 mins. Format: ADME, organism-based. The method in brief: as §1
Data set [7] can be described thus: Biodistribution in Fisher rat skeletal muscle s at 1 to 3 mCi, iv after 20 mins. Format: ADME, organism-based, Muscle tissue. In outline:
as §1

Consider `C[N+]1([11CH3])CCOC(O)(c2ccccc2)C1.O=S(=O)([O-])C(F)(F)F` (stereo not drawn), for which the Drug uptake in data set [1] is listed as 0.859 % ID/g; with Septum, 0.01 % ID/g; in data set [2], 1.083 % ID/g; with Lung, 1.302 % ID/g; with Solar plexus it was 0.938 % ID/g; in the data set with Blood it was 0.181 % ID/g. Further, the Drug uptake in data set [3] is recorded as 1.316 % ID/g; in data set [4] it was 0.526 % ID/g; with Brain, 0.022 % ID/g; in the data set on Liver, 6.284 % ID/g; in data set [5] it was 0.488 % ID/g; in the data set with Kidney it was 3.618 % ID/g. In addition, the Drug uptake in [6] came out at 31.835 % ID/g; in data set [7] it was 0.091 % ID/g.
As to `C[N+]1(C[18F])CCOC(O)(c2ccccc2)C1.O=S(=O)([O-])C(F)(F)F` (stereo not drawn), the Drug uptake in data set [1] was found to be 1.28 % ID/g; with Septum, 1.557 % ID/g; in data set [2], 0.793 % ID/g; in the data set on Lung, 3.423 % ID/g; in the data set on Solar plexus, 0.744 % ID/g; with Blood, 0.201 % ID/g. In addition, the Drug uptake in [3] is 0.037 % ID/g; in [4], 0.796 % ID/g; in the data set on Brain it was 0.046 % ID/g; in the data set with Liver it was 4.378 % ID/g; in data set [5], 0.756 % ID/g; in the data set with Kidney it was 11.651 % ID/g. The figures for the Drug uptake in data set [6] and in [7] were 17.434 % ID/g and 0.145 % ID/g, respectively.

The values are drawn from ChEMBL document CHEMBL1142885, “Evaluation of [11C]hemicholinium-15 and [18F]hemicholinium-15 as new potential PET tracers for the high-affinity choline uptake system in the heart” (Bioorg Med Chem, 2007).
